Values after ≈ are worked out from the molar mass of the structure shown.
Tested on: Mycolicibacterium smegmatis
Assay: Antimycobacterial activity against Mycobacterium smegmatis ATCC 19420 after 72 hrs by broth microtiter dilution method
Assay type: functional
Conditions: ATCC 19420, 72 h
In short: (§1)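 Twofold serial dilution in cation-adjusted Mueller–Hinton broth, final 128–0.25 mg/L, compounds first dissolved in DMSO. Strains grown on Columbia blood agar with 7% defibrinated horse blood; inoculum 5 x 10^5 cfu/mL from 0.5 McFarland suspension in 0.9% NaCl. Three runs in duplicate.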

MIC [µM]	SMILES
2.7 (≈ 0.992 µg/mL)	CCCCCCCCC/C=C\CCCCc1cc(=O)c2ccccc2n1C
5.9 (≈ 2 µg/mL)	CC/C=C\CCCCCCCCCc1cc(=O)c2ccccc2n1C
53.9 (≈ 16 µg/mL)	CCCCCC/C=C\CCc1cc(=O)c2ccccc2n1C
3.1 (≈ 1.01 µg/mL)	CCCCCC/C=C\CCCCc1cc(=O)c2ccccc2n1C
20.3 (≈ 8.03 µg/mL)	CCCCCCCC/C=C\CCCCCCCc1cc(=O)c2ccccc2n1C
5.9 (≈ 2 µg/mL)	CCCCCCCCC/C=C\CCc1cc(=O)c2ccccc2n1C
188 (≈ 64.1 µg/mL)	CCCCCCCCCCCCCc1cc(=O)c2ccccc2n1C
151 (≈ 64.1 µg/mL)	CCCCCCCCC/C=C\CCCCCCCCc1cc(=O)c2ccccc2n1C
293 (≈ 128 µg/mL)	CCCCCCCCCC/C=C\CCCCCCCCc1cc(=O)c2ccccc2n1C
12.9 (≈ 4.02 µg/mL)	CCCCC/C=C\CCCCc1cc(=O)c2ccccc2n1C
5.9 (≈ 2 µg/mL)	CCCCC/C=C\CCCCCCc1cc(=O)c2ccccc2n1C [EVOCARPINE]
> 322	CCCCCCCCCCCCCCCCCc1cc(=O)c2ccccc2n1C
14.9 (≈ 4.01 µg/mL)	CCCCCC/C=C/c1cc(=O)c2ccccc2n1C
5.1 (≈ 2.01 µg/mL)	CCCCC/C=C\C/C=C\CCCCCCCc1cc(=O)c2ccccc2n1C
10.9 (≈ 3.98 µg/mL)	CCCCCCCCCCC/C=C/C=C/c1cc(=O)c2ccccc2n1C
26.9 (≈ 8 µg/mL)	CCCC/C=C\CCCCc1cc(=O)c2ccccc2n1C
182 (≈ 64.1 µg/mL)	CCCCCCCCCC/C=C/C=C/c1cc(=O)c2ccccc2n1C
6.2 (≈ 2.02 µg/mL)	CCCCCCCC/C=C\CCc1cc(=O)c2ccccc2n1C
5.9 (≈ 2 µg/mL)	CCCCCCCC/C=C\CCCc1cc(=O)c2ccccc2n1C
347 (≈ 128 µg/mL)	CCCCCCCCCCCCCCCc1cc(=O)c2ccccc2n1C
62.7 (≈ 16 µg/mL)	CCCCC/C=C/c1cc(=O)c2ccccc2n1C
2.8 (≈ 0.99 µg/mL)	CCCCCCCCCC/C=C\CCc1cc(=O)c2ccccc2n1C
39.1 (≈ 16 µg/mL)	CCCCCCCC/C=C\CCCCCCCCc1cc(=O)c2ccccc2n1C

Tested on: not listed separately
Assay: Cytotoxicity against human MRC5 cells assessed as metabolic active cells at 100 uM after 72 hrs by XTT assay relative to control
Assay type: ADME, cell-based
Conditions: read-out: Activity
In short: (§2)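 MRC-5 human diploid embryonic lung cells seeded at 5 × 10^4 cells/well, grown 24 h, then exposed 72 h at 37 °C, 5% CO2 to compound. Ethanol stocks were diluted with buffer or water; 0.1% ethanol served as solvent control. XTT added, 4 h further, absorbance 490 nm minus 655 nm reference. Viability given as % of solvent control; triplicate on two plates, n = 6, mean ± SEM.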

SMILES	viability at 72 h, 100 µM [%]
CCCCCCCCC/C=C\CCCCc1cc(=O)c2ccccc2n1C	0.8
CC/C=C\CCCCCCCCCc1cc(=O)c2ccccc2n1C	95.4
CCCCCC/C=C\CCc1cc(=O)c2ccccc2n1C	47.9
CCCCCC/C=C\CCCCc1cc(=O)c2ccccc2n1C	81.2
CCCCCCCC/C=C\CCCCCCCc1cc(=O)c2ccccc2n1C	0.4
CCCCCCCCC/C=C\CCc1cc(=O)c2ccccc2n1C	82.1
CCCCCCCCCCCCCc1cc(=O)c2ccccc2n1C	69.6
CCCCCCCCC/C=C\CCCCCCCCc1cc(=O)c2ccccc2n1C	19.9
CCCCCCCCCC/C=C\CCCCCCCCc1cc(=O)c2ccccc2n1C	91.5
CCCCC/C=C\CCCCc1cc(=O)c2ccccc2n1C	88.5
CCCCC/C=C\CCCCCCc1cc(=O)c2ccccc2n1C [EVOCARPINE]	87.6
CCCCCCCCCCCCCCCCCc1cc(=O)c2ccccc2n1C	95.2
CCCCCC/C=C/c1cc(=O)c2ccccc2n1C	76.5
CCCCC/C=C\C/C=C\CCCCCCCc1cc(=O)c2ccccc2n1C	0.4
CCCCCCCCCCC/C=C/C=C/c1cc(=O)c2ccccc2n1C	18.5
CCCC/C=C\CCCCc1cc(=O)c2ccccc2n1C	83.5
CCCCCCCCCC/C=C/C=C/c1cc(=O)c2ccccc2n1C	32.5
CCCCCCCC/C=C\CCc1cc(=O)c2ccccc2n1C	85.6
CCCCCCCC/C=C\CCCc1cc(=O)c2ccccc2n1C	32
CCCCCCCCCCCCCCCc1cc(=O)c2ccccc2n1C	57.9
CCCCC/C=C/c1cc(=O)c2ccccc2n1C	77.2
CCCCCCCCCC/C=C\CCc1cc(=O)c2ccccc2n1C	4.9
CCCCCCCC/C=C\CCCCCCCCc1cc(=O)c2ccccc2n1C	25.5

Tested on: not listed separately
Assay: Cytotoxicity against human MRC5 cells assessed as metabolic active cells at 30 uM after 72 hrs by XTT assay relative to control
Assay type: ADME, cell-based
Conditions: read-out: Activity
In short: as §2

SMILES	viability at 72 h, 30 µM [%]
CCCCCCCCC/C=C\CCCCc1cc(=O)c2ccccc2n1C	46.6
CC/C=C\CCCCCCCCCc1cc(=O)c2ccccc2n1C	95.3
CCCCCC/C=C\CCc1cc(=O)c2ccccc2n1C	73.8
CCCCCC/C=C\CCCCc1cc(=O)c2ccccc2n1C	94.7
CCCCCCCC/C=C\CCCCCCCc1cc(=O)c2ccccc2n1C	53.4
CCCCCCCCC/C=C\CCc1cc(=O)c2ccccc2n1C	89.7
CCCCCCCCCCCCCc1cc(=O)c2ccccc2n1C	102
CCCCCCCCC/C=C\CCCCCCCCc1cc(=O)c2ccccc2n1C	95.9
CCCCCCCCCC/C=C\CCCCCCCCc1cc(=O)c2ccccc2n1C	98.9
CCCCC/C=C\CCCCc1cc(=O)c2ccccc2n1C	94.9
CCCCC/C=C\CCCCCCc1cc(=O)c2ccccc2n1C [EVOCARPINE]	94
CCCCCCCCCCCCCCCCCc1cc(=O)c2ccccc2n1C	100
CCCCCC/C=C/c1cc(=O)c2ccccc2n1C	96.8
CCCCC/C=C\C/C=C\CCCCCCCc1cc(=O)c2ccccc2n1C	44.2
CCCCCCCCCCC/C=C/C=C/c1cc(=O)c2ccccc2n1C	50.7
CCCC/C=C\CCCCc1cc(=O)c2ccccc2n1C	96.8
CCCCCCCCCC/C=C/C=C/c1cc(=O)c2ccccc2n1C	73.8
CCCCCCCC/C=C\CCc1cc(=O)c2ccccc2n1C	88.3
CCCCCCCC/C=C\CCCc1cc(=O)c2ccccc2n1C	76.3
CCCCCCCCCCCCCCCc1cc(=O)c2ccccc2n1C	79.8
CCCCC/C=C/c1cc(=O)c2ccccc2n1C	86.2
CCCCCCCCCC/C=C\CCc1cc(=O)c2ccccc2n1C	55.1
CCCCCCCC/C=C\CCCCCCCCc1cc(=O)c2ccccc2n1C	84.4

Tested on: Mycolicibacterium fortuitum
Assay: Antimycobacterial activity against Mycobacterium fortuitum ATCC 6841 after 72 hrs by broth microtiter dilution method
Assay type: functional
Conditions: ATCC 6841, 72 h
In short: as §1

MIC [µg/mL]	SMILES
2 (≈ 5.89 µM)	CCCCC/C=C\CCCCCCc1cc(=O)c2ccccc2n1C [EVOCARPINE]
4 (≈ 10.2 µM)	CCCCC/C=C\C/C=C\CCCCCCCc1cc(=O)c2ccccc2n1C
2 (≈ 5.47 µM)	CCCCCCCCCCC/C=C/C=C/c1cc(=O)c2ccccc2n1C
1 (≈ 7.29 µM)	NNC(=O)c1ccncc1 [ISONIAZID]
8 (≈ 26.9 µM)	CCCC/C=C\CCCCc1cc(=O)c2ccccc2n1C
8 (≈ 39.2 µM)	CC[C@@H](CO)NCCN[C@@H](CC)CO [ETHAMBUTOL]
1 (≈ 2.83 µM)	CCCCCCCCCC/C=C\CCc1cc(=O)c2ccccc2n1C

Tested on: Mycolicibacterium phlei
Assay: Antimycobacterial activity against Mycobacterium phlei ATCC 19249 after 72 hrs by broth microtiter dilution method
Assay type: functional
Conditions: ATCC 19249, 72 h
In short: as §1

MIC [µg/mL]	SMILES
2 (≈ 5.89 µM)	CCCCC/C=C\CCCCCCc1cc(=O)c2ccccc2n1C [EVOCARPINE]
8 (≈ 20.3 µM)	CCCCC/C=C\C/C=C\CCCCCCCc1cc(=O)c2ccccc2n1C
4 (≈ 10.9 µM)	CCCCCCCCCCC/C=C/C=C/c1cc(=O)c2ccccc2n1C
4 (≈ 29.2 µM)	NNC(=O)c1ccncc1 [ISONIAZID]
8 (≈ 26.9 µM)	CCCC/C=C\CCCCc1cc(=O)c2ccccc2n1C
4 (≈ 19.6 µM)	CC[C@@H](CO)NCCN[C@@H](CC)CO [ETHAMBUTOL]
1 (≈ 2.83 µM)	CCCCCCCCCC/C=C\CCc1cc(=O)c2ccccc2n1C

Tested on: not listed separately
Assay: Selectivity index, ratio of IC50 for human MRC5 cells to MIC for Mycobacterium smegmatis ATCC 19420
Assay type: functional
Conditions: not given

SMILES	Selectivity Index
CC/C=C\CCCCCCCCCc1cc(=O)c2ccccc2n1C	> 20
CCCCCC/C=C\CCCCc1cc(=O)c2ccccc2n1C	> 20
CCCCCCCCC/C=C\CCc1cc(=O)c2ccccc2n1C	> 20
CCCCCCCC/C=C\CCc1cc(=O)c2ccccc2n1C	> 20

— ChEMBL document CHEMBL1641521, “Design, synthesis and antimycobacterial activities of 1-methyl-2-alkenyl-4(1H)-quinolones” (Bioorg Med Chem, 2011)
